Data set [1] can be described thus: DPPH free radical scavenging assay. The essentials:
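Methanolic test compound at 0.2–1.0 μg/mL was mixed with 0.004% methanolic DPPH and kept in the dark for 30 min. Absorbance was read at 517 nm. Compound solution without DPPH served as blank and DPPH alone as control. Percent inhibition was derived from absorbance with and without antioxidant. Each measurement was repeated three times.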
For orientation: The DPPH test is a chemical assay of radical scavenging.

The subject of data set [2] is diabetic mice. The experiment in a line: Blood glucose levels in diabetic mice. Particulars: LOQ = 20 mM. It is filed as in vivo. The essentials:
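Male mice (about 20 ± 2 g) were randomised into eight groups (n = 5). After an 18 h fast, diabetes was induced with a single ip alloxan dose of 50 mg/kg in 0.5 mL, and diabetic animals served as positive control. Test compound was given ip in 0.5 mL for 1 week, with saline as negative control. Cardiac blood was drawn under diethyl ether, and serum (600g, 15 min) was assayed for glucose. Triplicate; mean ± SD; Kruskal–Wallis, p < 0.05.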

Data set [3] concerns diabetic mice. As to the kind of experiment: Hematological study in vivo. Particulars: ip; for Alb / Chlst / Cr / TG / UA: serum. The essentials: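 Alloxan-diabetic male mice (single 50 mg/kg ip after 18 h fast; n = 5 per group) received test compound ip for 1 week, with a saline group as control. Cardiac blood was drawn under diethyl ether into 10% EDTA for automated haematology (RBC, WBC, Hb, MCV, MCH, MCHC, PLT, RDW, HCT) and into plain tubes. Serum (600g, 15 min) was assayed for albumin, uric acid, glucose, triglyceride and cholesterol. Triplicate; mean ± SD; Kruskal–Wallis.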

For data set [4] the following is noted: read-out: IC50, inhibition of CuSO4-induced oxidation of human LDL; cited from earlier work.

Consider `O=C1O[C@H]([C@@H](O)CO)C(O)=C1O` [AA, Ascorbic Acid, reference compound], for which the “Inhibition percent (%), DPPH scavenging” value in data set [1] (conc. 0.2 μg mL^–1) was determined as 53.13 ± 0.7%; in data set [1] (conc. 0.4 μg mL^–1), 61.22 ± 0.7%; in data set [1] (conc. 0.6 μg mL^–1), 69.18 ± 1%; in data set [1] (conc. 0.8 μg mL^–1), 88.47 ± 0.9%; in data set [1] (conc. 1.0 μg mL^–1) it was 98.03 ± 2%.
As for `Cc1nn(-c2ccccc2)c(Cl)c1C1Nc2ccccc2C(=O)N1c1ccccc1` (stereo not drawn) [Compound 4g, 2-(5-Chloro-3-methyl-1-phenyl-1H-pyrazol-4-yl)-3-phenyl-2,3-dihydroquinazolin-4(1H)-one], the “Inhibition percent (%), DPPH scavenging” value in data set [1] (conc. 0.2 μg mL^–1) stood at 20.71 ± 0.2%; in data set [1] (conc. 0.4 μg mL^–1) it was 20.32 ± 0.2%; in data set [1] (conc. 0.6 μg mL^–1), 20.51 ± 0.1%; in data set [1] (conc. 0.8 μg mL^–1) it was 21.16 ± 0.1%; in data set [1] (conc. 1.0 μg mL^–1) it was 20.62 ± 0.5%. Besides, the “Mean blood glucose level” value in data set [2] (conc. 0.3 mM) came out at 65 ± 2 mM; in data set [2] (conc. 0.5 mM) it was 27 ± 1 mM.
For `Cc1ccc(N2C(=O)c3ccccc3NC2c2c(C)nn(-c3ccccc3)c2Cl)cc1` (stereo not drawn) [Compound 4h, 2-(5-Chloro-3-methyl-1-phenyl-1H-pyrazol-4-yl)-3-(p-tolyl)-2,3-dihydroquinazolin-4(1H)-one], in data set [1] (conc. 0.2 μg mL^–1), the “Inhibition percent (%), DPPH scavenging” value was determined as 11.42 ± 0.03%. Besides, the “Inhibition percent (%), DPPH scavenging” value in data set [1] (conc. 0.4 μg mL^–1) is reported as 11.44 ± 0.02%. Moreover, the “Inhibition percent (%), DPPH scavenging” value in data set [1] (conc. 0.6 μg mL^–1) came out at 11.46 ± 0.02%. For the same compound, the “Inhibition percent (%), DPPH scavenging” value in data set [1] (conc. 0.8 μg mL^–1) was 11.48 ± 0.04%. In addition, the “Inhibition percent (%), DPPH scavenging” value in data set [1] (conc. 1.0 μg mL^–1) amounted to 11.50 ± 0.07%. In data set [3] (dose 0.3 mM), the HB amounted to 14.5 ± 0.1 g/dL, the HCT was 37.1 ± 0.1%, the MCH is listed as 15.8 ± 0.1 ρg and the MCHC was found to be 44.0 ± 0.2 g/dL. For the same compound, in data set [3] (dose 0.3 mM), the MCV amounted to 40.9 μm^3, the RBC is given as 9.05 10^6/mm^3, the RDW is on record as 21.8 ± 0.03% and the WBC is reported as 5.3 10^3/mm^3. In data set [3] (dose 0.3 mM), this compound displayed an Alb of 2.7 ± 0.04 g/dL, a Chlst of 64 ± 3.2 mg/dL, a Cr of 0.41 ± 0.05 mg/dL and a TG of 127 ± 1.5 mg/dL. Further, the UA in data set [3] (dose 0.3 mM) amounted to 61 ± 3 µM. Further, in data set [3] (dose 0.5 mM), the HB amounted to 14.2 ± 0.25 g/dL, the HCT is on record as 37.9 ± 0.1%, the MCH was 15.5 ± 0.23 ρg and the MCHC is listed as 41.2 ± 0.1 g/dL. In data set [3] (dose 0.5 mM), the MCV turned out to be 40.1 μm^3, the RBC is listed as 9.92 10^6/mm^3, the RDW was 23.6 ± 0.02% and the WBC is listed as 5.6 10^3/mm^3. In data set [3] (dose 0.5 mM), this compound showed an Alb of 2.7 ± 0.02 g/dL, a Chlst of 58 ± 6 mg/dL, a Cr of 0.4 ± 0.05 mg/dL and a TG of 109 ± 0.7 mg/dL. The compound also had a UA in data set [3] (dose 0.5 mM) of 62 ± 1.5 µM. Moreover, the “Mean blood glucose level” value in data set [2] (conc. 0.3 mM) stood at 44 ± 1 mM. Besides, the “Mean blood glucose level” value in data set [2] (conc. 0.5 mM) came to 22 ± 1 mM.
As for `Cc1nn(-c2ccccc2)c(Cl)c1C1Nc2ccccc2C(=O)N1c1ccc(O)cc1` (stereo not drawn) [Compound 4i, 2-(5-Chloro-3-methyl-1-phenyl-1H-pyrazol-4-yl)-3-(4-hydroxyphenyl)-2,3-dihydroquinazolin-4(1H)-one], the “Inhibition percent (%), DPPH scavenging” value in data set [1] (conc. 0.2 μg mL^–1) amounted to 80.07 ± 0.77%; in data set [1] (conc. 0.4 μg mL^–1), 81.18 ± 0.5%; in data set [1] (conc. 0.6 μg mL^–1), 83.9 ± 0.1%; in data set [1] (conc. 0.8 μg mL^–1) it was 85.62 ± 0.3%; in data set [1] (conc. 1.0 μg mL^–1), 86.47 ± 0.27%. The “Mean blood glucose level” value in data set [2] (conc. 0.3 mM) is on record as 44 ± 1 mM; in data set [2] (conc. 0.5 mM), “<LOQ”.
With `Cc1nn(-c2ccccc2)c(Cl)c1C1Nc2ccccc2C(=O)N1c1ccc(Cl)cc1` (stereo not drawn) [Compound 4j, 2-(5-Chloro-3-methyl-1-phenyl-1H-pyrazol-4-yl)-3-(4-chlorophenyl)-2,3-dihydroquinazolin-4(1H)-one], the “Inhibition percent (%), DPPH scavenging” value in data set [1] (conc. 0.2 μg mL^–1) came to 79.9 ± 0.9%. In addition, the “Inhibition percent (%), DPPH scavenging” value in data set [1] (conc. 0.4 μg mL^–1) was 87.68 ± 0.7%. Further, in data set [1] (conc. 0.6 μg mL^–1), the “Inhibition percent (%), DPPH scavenging” value is recorded as 93.58 ± 1%. Moreover, in data set [1] (conc. 0.8 μg mL^–1), the “Inhibition percent (%), DPPH scavenging” value worked out at 99.37 ± 0.7%. Besides, the “Inhibition percent (%), DPPH scavenging” value in data set [1] (conc. 1.0 μg mL^–1) is recorded as 102 ± 2%. In addition, in data set [3] (dose 0.3 mM), the HB amounted to 14.8 ± 0.34 g/dL, the HCT worked out at 38.6 ± 0.1%, the MCH is 15.7 ± 0.2 ρg and the MCHC was 38.6 ± 0.2 g/dL. Further, in data set [3] (dose 0.3 mM), the MCV came to 40.2 μm^3, the PLT is 1350 10^3/mm^3, the RBC was 9.34 10^6/mm^3 and the RDW is 22.5 ± 0.01%. Also, in data set [3] (dose 0.3 mM), the WBC is 7.6 10^3/mm^3, the Alb was 2.9 ± 0.02 g/dL, the Chlst came to 66 ± 1.4 mg/dL and the Cr was 0.41 ± 0.07 mg/dL. Also, in data set [3] (dose 0.3 mM), the TG stood at 123 ± 3 mg/dL and the UA came out at 65 ± 2 µM. Moreover, in data set [3] (dose 0.5 mM), the HB came to 14.8 ± 0.3 g/dL, the HCT was 39.6 ± 0.08%, the MCH was 15.5 ± 0.03 ρg and the MCHC worked out at 38.2 ± 0.1 g/dL. Also, in data set [3] (dose 0.5 mM), the MCV came to 39.9 μm^3, the PLT is 1326 10^3/mm^3, the RBC is listed as 9.17 10^6/mm^3 and the RDW is listed as 22.2 ± 0.02%. Also, in data set [3] (dose 0.5 mM), the WBC was 8 10^3/mm^3, the Alb was 2.8 ± 0.01 g/dL, the Chlst is 62 ± 2.8 mg/dL and the Cr came out at 0.41 ± 0.09 mg/dL. In data set [3] (dose 0.5 mM), this compound came in with a TG of 116 ± 3 mg/dL and a UA of 65 ± 2 µM.
`Cc1ccc(N2C(=O)c3ccccc3NC2c2c(C)nn(-c3ccccc3)c2Cl)c(C)c1` (stereo not drawn) [Compound 4k, 2-(5-Chloro-3-methyl-1-phenyl-1H-pyrazol-4-yl)-3-(2,4-dimethylphenyl)-2,3-dihydroquinazolin-4(1H)-one]: the “Inhibition percent (%), DPPH scavenging” value in data set [1] (conc. 0.2 μg mL^–1) was 67.72 ± 0.2%. The “Inhibition percent (%), DPPH scavenging” value in data set [1] (conc. 0.4 μg mL^–1) stood at 67.80 ± 0.3%. Moreover, in data set [1] (conc. 0.6 μg mL^–1), the “Inhibition percent (%), DPPH scavenging” value was 67.87 ± 0.1%. Moreover, the “Inhibition percent (%), DPPH scavenging” value in data set [1] (conc. 0.8 μg mL^–1) came out at 67.95 ± 0.2%. The “Inhibition percent (%), DPPH scavenging” value in data set [1] (conc. 1.0 μg mL^–1) was found to be 68.03 ± 0.1%. In data set [3] (dose 0.3 mM), the HB is 8.0 ± 0.2 g/dL, the HCT is 18.1 ± 0.1%, the MCH is listed as 15.8 ± 0.1 ρg and the MCHC was 44.0 ± 0.2 g/dL. Besides, in data set [3] (dose 0.3 mM), the MCV is 44.9 μm^3, the RBC was 8.05 10^6/mm^3, the RDW is given as 12.2 ± 0.01% and the WBC was 3.15 10^3/mm^3. Further, in data set [3] (dose 0.3 mM), the Alb is 2.8 ± 0.07 g/dL, the Chlst is 64 ± 3.2 mg/dL, the Cr was 0.45 ± 0.05 mg/dL and the TG was 127 ± 2.5 mg/dL. In data set [3] (dose 0.3 mM), the UA is 66 ± 2.7 µM. In data set [3] (dose 0.5 mM), the HB came to 10.9 ± 0.1 g/dL, the HCT is on record as 34.9 ± 0.2%, the MCH is reported as 15.8 ± 0.1 ρg and the MCHC was determined as 41.2 ± 0.2 g/dL. In data set [3] (dose 0.5 mM), the MCV stood at 44.1 μm^3, the RBC is 7.92 10^6/mm^3, the RDW was found to be 24.8 ± 0.01% and the WBC is 2.8 10^3/mm^3. In data set [3] (dose 0.5 mM), this compound yielded an Alb of 2.8 ± 0.03 g/dL, a Chlst of 60 ± 6 mg/dL, a Cr of 0.42 ± 0.05 mg/dL and a TG of 121 ± 4 mg/dL. Besides, the UA in data set [3] (dose 0.5 mM) stood at 67 ± 3.3 µM. Besides, in data set [2] (conc. 0.3 mM), the “Mean blood glucose level” value turned out to be 29 ± 1 mM.
For the compound `Cc1ccc(N2C(=O)c3ccccc3NC2c2c(C)nn(-c3ccccc3)c2Cl)cc1C` (stereo not drawn) [Compound 4l, 2-(5-Chloro-3-methyl-1-phenyl-1H-pyrazol-4-yl)-3-(3,4-dimethylphenyl)-2,3-dihydroquinazolin-4(1H)-one], the “Inhibition percent (%), DPPH scavenging” value in data set [1] (conc. 0.2 μg mL^–1) came out at 60.14 ± 0.1%; in data set [1] (conc. 0.4 μg mL^–1) it was 60.19 ± 0.2%; in data set [1] (conc. 0.6 μg mL^–1), 60.25 ± 0.2%; in data set [1] (conc. 0.8 μg mL^–1), 60.30 ± 0.1%; in data set [1] (conc. 1.0 μg mL^–1), 60.35 ± 0.2%.
Turning to magnolamide, the IC50 in data set [4] was 9.7 µM.

By IC50 is commonly meant the concentration needed to halve the response being measured.

(Values after publication PMC6843711 (ACS Omega, 2019).)
